Reference: ChEMBL document CHEMBL4513216, “Probing the Open Global Health Chemical Diversity Library for Multistage-Active Starting Points for Next-Generation Antimalarials” (ACS Infect Dis, 2020)

Test: Toxicity liver stage against HepG2, at 10uM
Format: cell-based
Set-up: test concentration 10 uM, cell line HepG2-A16-CD81EGFP
Conditions: human, HepG2-A16-CD81EGFP cells; read-out: INHIBITION
In short: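 Uninfected HepG2-A16-CD81EGFP cells, 3 × 10^3 per well, 1536-well, plated on prespotted compound at 10 μM final, parasite-free screening media added to match infected plates; puromycin 10 μM positive, DMSO 0.5% negative; run in parallel with 48 h PbLuc assay at 37 °C, 5% CO2; viability by CellTiter-Glo luminescence, normalized to controls.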

SMILES | cytotoxicity at 10 µM
CC(=O)c1ccc(S(=O)(=O)N2CCOC(Cn3ccnc3)C2)cc1 (stereo unspecified) | 6.58%
O=C(NC[C@H]1OC[C@@H](NCc2ccccn2)[C@@H]1O)c1ccncc1 | -9.77%
O=C(NC[C@H]1OC[C@@H](NC2CCCC2)[C@@H]1O)C1CCCC1 | -2.15%
CC(C)N1CC[C@H](c2nc3ccc(C(F)(F)F)cc3[nH]2)C1 | -2.07%
CC(=O)N1CC[C@H](c2nnc(Cc3c[nH]c4ccccc34)o2)C1 | 8.12%
Cc1cc(CN(C)CCC(O)c2ccccc2)no1 (stereo unspecified) | 0.238%
CO[C@@H]1CN(c2ccccc2)S(=O)(=O)[C@@]12CCNC2 | -2.64%
CC[C@H](C)[C@H](NC(=O)c1cccc(-n2cnnn2)c1)C(=O)OC | 7.98%
CCc1c(C)sc2nc3n(CCN(C)C)nc(SC)n3c(=O)c12 | 2.26%
CNC(=O)c1nc(CC(=O)Nc2ccc3cc[nH]c3c2)no1 | 7.98%
Cc1cc(C(O)CCNC(=O)COc2ccccc2F)c(C)o1 (stereo unspecified) | 0.931%
CCC(=O)NCc1cc(C2CC2)n(C2CCCC2)n1 | -4.36%
Cn1cc(CN2CCc3ncnc(N4CCCC4)c3CC2)cn1 | -0.818%
Cn1cccc1C(=O)N1C[C@@H]2CCCO[C@@H]2[C@H](N2CCOCC2)C1 | -1.19%
Cc1noc(C)c1CN1C[C@@H]2CN(C(=O)c3cscn3)C[C@@H]2C1 | -3.09%
Cc1ccc(C(=O)N2CCc3ncc(Cn4cccn4)n3CC2)cn1 | 7.25%
Cc1cccc(CN2C[C@@H]3CN(C(=O)c4ccco4)C[C@@H]3C2=O)c1 | -3.72%
CC(=O)N1CCOC2(CCCN(Cc3ccc(Cl)c(C(F)(F)F)c3)C2)C1 (stereo unspecified) | 3.68%
O=C(O)CN1CCC2(CCc3ccccc32)CC1 | -3.7%
Cc1nc(CO[C@@H]2CN(Cc3ccccn3)[C@@H]3COC[C@@H]32)cs1 | 5.45%
COCC1CN(C(=O)N2CCCC2)Cc2cnn(CC3CCCC3)c21 (stereo unspecified) | 9.23%
OCCNc1nc(NCc2cccnc2)nc2nccnc12 | -3.55%

SMILES | cytotoxicity at 10 µM
COCC(=O)N1CC[C@@H]2CN(Cc3cccc(Cl)c3)S(=O)(=O)[C@@H]2CC1 | -3.07%
Cc1cc(C(=O)Nc2cnn(CC(F)(F)F)c2)nc(N2CCOCC2)n1 | -2.02%
Cc1cc(C)nc(Nc2nccnc2C2CCCN(C(C)C)C2)n1 (stereo unspecified) | -6.15%
Cc1nc2c(c(=O)[nH]1)CN(Cc1ccc3c(c1)CCCN3C)CC2 | -3.55%
Cc1ccc(-c2nc(C3CCN(C(=O)c4cnn(C)c4)CC3)no2)cn1 | -1.55%
CNC(=O)C1(CCCc2ccccn2)CN(Cc2scnc2C)C1 | 18%
Cc1cc(C)n(CC(=O)N2CCCC(c3cc4cccnc4[nH]3)C2)n1 (stereo unspecified) | 8.3%
Cn1c(=O)cc(C(=O)NC(Cc2ccsc2)c2cccnc2)[nH]c1=O (stereo unspecified) | 0.913%
COCCn1cnnc1C1CCCN(c2cnccn2)C1 (stereo unspecified) | -2.22%
CCS(=O)(=O)N1CCc2nc(C3CCN(C(=O)C4CC4)C3)nc(O)c2C1 (stereo unspecified) | -25.9%
Cc1nc(O)c2nnn(C[C@H]3CCCN3C(=O)C3CCCC3)c2n1 | -26.9%
CN1CCN(c2ccccc2CNC(=O)Cc2cccc(F)c2)CC1 | -6.29%
N#CCCN(Cc1cccnc1)C(=O)c1cc(Cl)c[nH]1 | -18.4%
Cc1cnn(CC2CCN(CC(O)CN3CCC(C)CC3)CC2)c1 (stereo unspecified) | 5.11%
CC(c1ccccc1Cl)N(C(=O)CSCC(N)=O)C1CC1 (stereo unspecified) | -36.3%
Cc1ccc(C2CN(CCS(=O)(=O)C(C)C)CCO2)c(C)c1 (stereo unspecified) | 8.25%
COc1cccc(CC(C)NC(=O)NC(C)C)c1 (stereo unspecified) | 4.72%
COc1cccc(CC(C)NC(=O)NCCNC(C)=O)c1 (stereo unspecified) | 7.89%
CC(NC(=O)NCCCO)c1ccc(-c2ccncc2)cc1 (stereo unspecified) | 6.93%
CCCn1nc(C(=O)NCc2nnc3n2CCC3)ccc1=O | -3.18%
CCc1nc(CN2CC(C(=O)OC)O[C@H](C)C2)cs1 (stereo partly specified) | -10.9%
CCc1noc(C(C)N2CCN(Cc3cnc(C)cn3)CC2)n1 (stereo unspecified) | -8.54%

SMILES | cytotoxicity at 10 µM
O=C(O)c1ccn(-c2ccccc2NS(=O)(=O)c2cccc(F)c2)n1 | -18.6%
O=C1CN(c2ccc(CNC(=O)c3ccc[nH]3)cc2F)CCN1 | 1.28%
O=C(c1cccnc1-n1cncn1)N1CCN(CC(F)(F)F)CC1 | 4.39%
CC(CNC(=O)NCCCc1cc(N)n(-c2ccccc2)n1)N(C)C (stereo unspecified) | 11.9%
CCc1nc2n(n1)CC(NCc1cnc(N(CC)CC)s1)CC2 (stereo unspecified) | 7.39%
Cc1cc(CSC2CCCN(c3cnn(C)c3)C2=O)no1 (stereo unspecified) | 29.7%
Cn1ccc2c(C(=O)N3CCC4(CCOC4)C3)cccc21 (stereo unspecified) | -152%
COc1cccc(S(=O)(=O)NC(=O)CC2CCCC2)c1 | 3.13%
O=C1CCCN1CC1CCCCN1C(=O)Nc1cccnc1 (stereo unspecified) | -0.123%
CCc1nnc2n1CCN(CC(O)CN1CCC(C)CC1)C2 (stereo unspecified) | -7.37%
CC(=O)c1c(F)cccc1NCC(O)C(C)(C)C (stereo unspecified) | 18.7%
O=S1(=O)CCN2C(=N1)Oc1ccc(Cl)cc12 | 13.7%
Cc1ccccc1C1(CNC(=O)c2ccc(S(C)(=O)=O)cc2)CC1 | -7.16%
CCN1CC2(CC1=O)CN(C(=O)NC(C)C)CCN(C(=O)C(C)C)C2 (stereo unspecified) | 0.508%
CCC(C)(C)C(=O)N1C[C@@H]2C[C@@H](c3nnc(C)[nH]3)O[C@@H]2C1 | 4.79%
Cc1ccc2c(n1)N(Cc1cccnc1)CCN(Cc1cnn(C)c1)C2 | 9.12%
CNC(=O)[C@@H]1C[C@@H]2CCN(Cc3ccoc3)C[C@H]2O1 | -108%
O=C(c1cscn1)N1CC[C@H]2C[C@H](c3nnc(C4CC4)o3)O[C@@H]2C1 | -111%
O=C(c1ccco1)N1CC[C@@H]2[C@H]1CCC(=O)N2c1ccccc1 | -110%
Cc1noc(C)c1C(=O)N1CC[C@H]2C[C@@H](c3ccncn3)O[C@@H]2C1 | -2.16%
COc1ccc(C2(C(=O)N3CC[C@@]4(O)CCNC[C@H]4C3)CCCC2)cc1 | 6.03%
CCc1nc(C)c(CN2CCN(c3ncnc4scc(C)c34)CC2)[nH]1 | 16.4%

SMILES | cytotoxicity at 10 µM
Cc1cc2cc(NC(=O)Cn3ncc(N4CCCC4)cc3=O)ccc2o1 | -0.273%
Nc1nc(NCCc2[nH]nc3c2CCCC3)cc(N2CCOCC2)n1 | 0.666%
Cc1nc(C(C)C)sc1CNC(=O)CCCN1CCCCC1 | -13.8%
O=C(O)C1(Oc2ccccc2F)CCN(C/C=C/c2ccco2)CC1 | -6.49%
CCOCC(=O)NC(C)c1cc(C)ccc1C (stereo unspecified) | 5.6%
Cc1nc(-c2cc(F)c3c(c2)CC(CN)O3)c[nH]1 (stereo unspecified) | 9.15%
COc1cccc(CC2(C(=O)O)CCN(c3ccc(Cl)cn3)CC2)c1 | -14%
Cn1cc(CN2CCCC(CCc3c(F)cccc3F)C2)cn1 (stereo unspecified) | -7.55%
CC(C)[C@@H]1CN(S(=O)(=O)c2cccc(C(=O)O)c2)C[C@H]1N(C)C | -39.1%
O=C(c1cc(COc2ccc3c(c2)OCO3)[nH]n1)N1CCCCO1 | -2.47%
NC(=O)c1ccc(N2CCN(Cc3c(Cl)cncc3Cl)CC2)nc1 | 10.6%
CCN1CC2(CCN(C(=O)C(C)Oc3ccc(F)cc3Cl)CC2)CC1=O (stereo unspecified) | -2.98%
Cc1cnc(N2CC[C@@]3(O)CCCC[C@H]3C2)nc1-c1ccnn1C | 0.276%
CN(CC1Cc2ccccc2CN1C)c1nc(N)nc2c1CCNCC2 (stereo unspecified) | 0.0642%
CC(C)Cc1nc(CCn2ccc(=O)[nH]c2=O)n(-c2ccccn2)n1 | -5.41%
Cc1nc(C)n(CC2CN(CC(=O)NC3CCCC3)CCO2)n1 (stereo unspecified) | -4.83%
Cc1nc(C)n(CC2CCCCN2Cc2cnc(C)s2)n1 (stereo unspecified) | -2.66%
Cc1cnn(C2CCCN(C(=O)c3ccc(-n4cccn4)nc3)C2)c1 (stereo unspecified) | -6.12%
COc1c(CNC2CCN(c3ncccn3)CC2)c(C)nn1C | -1.66%
O=C(CCOc1ccc(F)cc1)N1CCCC1Cn1cccn1 (stereo unspecified) | -2.7%
c1cnnc(N2CCCC2CNCc2nc(-c3ccco3)no2)c1 (stereo unspecified) | -10.2%
CCc1ccsc1C(=O)N1CCCN(Cc2nccn2CC)CC1 | 1.84%

SMILES | cytotoxicity at 10 µM
c1cnnc(N2CCCC(NCc3ccncc3)C2)c1 (stereo unspecified) | -5.39%
Cn1cnnc1C1CCCN(C(=O)c2ccc3c(c2)OCCO3)C1 (stereo unspecified) | -11%
Cc1ccsc1C(=O)NCCCn1nc2ccccn2c1=O | -1.1%
c1ccc2oc(CCCN3CCCC3Cn3cncn3)nc2c1 (stereo unspecified) | -1.42%
CCN(CC)C(C(=O)NCc1ccc(N2CCCC2)nc1)C(C)C (stereo unspecified) | -8.08%
O=C(CCN1CCCC1c1cccs1)N1CCc2sccc2C1 (stereo unspecified) | -0.636%
Cn1cc(CN2CC[C@H]3O[C@H](C(=O)Nc4cnccn4)CC[C@H]32)cn1 | -135%
Cc1ccc(C(=O)N2CCC3(CC2)CC(c2ccccc2)C(=O)N3)cn1 (stereo unspecified) | -7.42%
CN1CCC2(CCN(c3ncc(F)cn3)CC2)C1=O | 0.411%
Cc1occc1C(=O)N1CCC2(CC1)CN(Cc1nccs1)CCO2 | 5.22%
COCCN1C[C@@H]2[C@@H](OC)CCN(Cc3ccsc3)[C@@H]2C1 | 2.78%
CN1CC(=O)N(c2cnn(C)c2)CC12CCN(CC1CC1)C2 (stereo unspecified) | 7.6%
CCCS(=O)(=O)N1C[C@@H](Oc2ncccc2F)[C@H]2OCCC[C@H]21 | 2.95%
O=C(Cc1cccs1)N1CC[C@H]2[C@@H]1CCC(=O)N2c1cccnc1 | 3.94%
CCOCc1nnc2n1CCN(Cc1c(C)noc1C)CC2 | -95.3%
CC(C)C(=O)N1CCCC2(C1)CN(c1nncs1)CCO2 (stereo unspecified) | -104%
O=C(NC[C@]12COC[C@H]1CN(CC1CCOCC1)C2)c1ccccc1 | -5.15%
COc1ccc(CN2CCC3(CC2)NC(=O)CC3c2ccncc2)cc1 (stereo unspecified) | 5.97%
